The text below walks through data of ChEMBL document CHEMBL1127433, “N6-substituted adenosine receptor agonists. Synthesis and pharmacological activity as potent antinociceptive agents” (J Med Chem, 1994).

Activity calls are given as the source filed them. The calls are words filed in the database; no cut-off is given here.

One experiment relates to Mus musculus. Put plainly: Effective dose of compound for phenylbenzoquinone-Induced writhing in mice after peroral administration expressed as analgesic activity; Inactive.
Settings: not given
Format: functional, organism-based. The procedure, abridged: (§1)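 Mice dosed orally (0.5 mL/20 g); 1 h later given 0.02% phenylbenzoquinone in hydroalcoholic solution ip (0.20-0.24 mL). Writhings and stretches counted from minute 5 to minute 10. Six animals per group. Inhibition taken against the control mean; ED50 (50% decrease) by linear regression.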
As for `CC(C)(CO)NC(=O)[C@H]1OC(n2cnc3c(NCCc4cn(Cc5ccc(Cl)cc5)c5ccccc45)ncnc32)[C@H](O)[C@@H]1O` (stereo partly specified), the ED50 result is “inactive”.
Same read-out and setting: the result for `O=C(NC1CC1)[C@H]1OC(n2cnc3c(NCCc4cn(Cc5ccc(Br)cc5F)c5ccccc45)ncnc32)[C@H](O)[C@@H]1O` (stereo partly specified) reads “inactive”.

The target of a further experiment is T1, Adenosine A2 receptor (Rattus norvegicus) (UniProt P29276+P30543). Put plainly: Percent displacement from adenosine A2 receptor at 10e-7 M in rat striatal membrane in vitro. The settings on record: Striatum. Format: cell membranes.
For the compound `CC(C)(CO)NC(=O)[C@H]1OC(n2cnc3c(NCCc4cn(Cc5ccc(Cl)cc5)c5ccccc45)ncnc32)[C@H](O)[C@@H]1O` (stereo partly specified), the Displacement came out at 0%.
On the same count and under the same terms, as for `O=C(NC1CC1)[C@H]1OC(n2cnc3c(NCCc4cn(Cc5ccc(Br)cc5F)c5ccccc45)ncnc32)[C@H](O)[C@@H]1O` (stereo partly specified), the figure is 23%; as for `O=C(NC1CC1)[C@H]1O[C@@H](n2cnc3c(NCCc4cn(Cc5cccc([N+](=O)[O-])c5)c5ccccc45)ncnc32)[C@H](O)[C@@H]1O`, 46%.
`O=C(NC1CC1)[C@H]1O[C@@H](n2cnc3c(NCCc4cn(Cc5cccc6ccccc56)c5ccccc45)ncnc32)[C@H](O)[C@@H]1O` yielded a Displacement of 8%.
Compound `O=C(NC1CC1)[C@H]1O[C@@H](n2cnc3c(NCCc4c[nH]c5ccccc45)ncnc32)[C@H](O)[C@@H]1O` came in with a Displacement of 29%.

A further experiment has as its target T2, Adenosine receptor A1 (Rattus norvegicus) (UniProt P25099).
T2 sequence (whole entry): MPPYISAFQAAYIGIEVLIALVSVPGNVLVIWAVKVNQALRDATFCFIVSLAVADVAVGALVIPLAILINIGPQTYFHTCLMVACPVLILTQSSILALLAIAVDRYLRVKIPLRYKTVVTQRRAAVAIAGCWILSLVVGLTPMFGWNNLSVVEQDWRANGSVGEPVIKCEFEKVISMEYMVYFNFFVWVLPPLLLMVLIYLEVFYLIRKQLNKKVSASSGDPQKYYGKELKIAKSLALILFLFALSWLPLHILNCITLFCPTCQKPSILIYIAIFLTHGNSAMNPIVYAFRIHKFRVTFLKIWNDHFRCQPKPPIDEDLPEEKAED
Put plainly: Percent displacement from adenosine A1 receptor at 10e-7 M in rat brain membrane in vitro. Format: cell membranes.
Settings: not given
The compound `CC(C)(CO)NC(=O)[C@H]1OC(n2cnc3c(NCCc4cn(Cc5ccc(Cl)cc5)c5ccccc45)ncnc32)[C@H](O)[C@@H]1O` (stereo partly specified) had a Displacement of 5%.
Same read-out and setting: as for `O=C(NC1CC1)[C@H]1OC(n2cnc3c(NCCc4cn(Cc5ccc(Br)cc5F)c5ccccc45)ncnc32)[C@H](O)[C@@H]1O` (stereo partly specified), the figure is 40%; as for `O=C(NC1CC1)[C@H]1O[C@@H](n2cnc3c(NCCc4cn(Cc5cccc([N+](=O)[O-])c5)c5ccccc45)ncnc32)[C@H](O)[C@@H]1O`, 63%; as for `O=C(NC1CC1)[C@H]1O[C@@H](n2cnc3c(NCCc4cn(Cc5cccc6ccccc56)c5ccccc45)ncnc32)[C@H](O)[C@@H]1O`, 20%.
The same measure, in the same setting: as for `O=C(NC1CC1)[C@H]1O[C@@H](n2cnc3c(NCCc4c[nH]c5ccccc45)ncnc32)[C@H](O)[C@@H]1O`, the figure is 91%.

A further experiment addresses T3, Adenosine receptor A1 (Rattus norvegicus, UniProt P25099).
T3 sequence (P25099 whole entry): T2 sequence (whole entry)
Put plainly: Binding affinity for adenosine A1 receptor in vitro using rat brain membranes. Format: cell membranes.
Settings: not given
In outline: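 Whole rat brain membranes, homogenized in 50 mM Tris-HCl pH 7.4 and spun at 1090g then 48000g, pretreated with adenosine deaminase 1 U/mL for 30 min. Nonspecific binding defined with 10 μM PIA. Separated by GF/B filtration and scintillation counted, in triplicate. IC50 from log-logit regression, Ki via Cheng-Prusoff, one experiment.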
Compound `O=C(NC1CC1)[C@H]1O[C@@H](n2cnc3c(NCCc4cn(Cc5cccc([N+](=O)[O-])c5)c5ccccc45)ncnc32)[C@H](O)[C@@H]1O` came in with a Ki of 29 nM.

The target in a further experiment is T1, Adenosine A2 receptor (Rattus norvegicus). Put plainly: Percent displacement from adenosine A2 receptor at 10e-5 M in rat striatal membrane in vitro. Format: cell membranes.
Settings: not given
Take `CC(C)(CO)NC(=O)[C@H]1OC(n2cnc3c(NCCc4cn(Cc5ccc(Cl)cc5)c5ccccc45)ncnc32)[C@H](O)[C@@H]1O` (stereo partly specified): the Displacement worked out at 50%.
For `O=C(NC1CC1)[C@H]1OC(n2cnc3c(NCCc4cn(Cc5ccc(Br)cc5F)c5ccccc45)ncnc32)[C@H](O)[C@@H]1O` (stereo partly specified), the Displacement was found to be 92%.
On to `O=C(NC1CC1)[C@H]1O[C@@H](n2cnc3c(NCCc4cn(Cc5cccc([N+](=O)[O-])c5)c5ccccc45)ncnc32)[C@H](O)[C@@H]1O`, for which the Displacement amounted to 99%.
Same read-out and setting: the result for `O=C(NC1CC1)[C@H]1O[C@@H](n2cnc3c(NCCc4cn(Cc5cccc6ccccc56)c5ccccc45)ncnc32)[C@H](O)[C@@H]1O` reads 76%; that for `O=C(NC1CC1)[C@H]1O[C@@H](n2cnc3c(NCCc4c[nH]c5ccccc45)ncnc32)[C@H](O)[C@@H]1O`, 68%.

Another experiment has as its system Mus musculus. Put plainly: Effective dose for phenylbenzoquinone-induced writhing in mice after peroral administration expressed as analgesic activity. The settings on record: po. Type of experiment: functional. In outline: as §1
`O=C(NC1CC1)[C@H]1O[C@@H](n2cnc3c(NCCc4cn(Cc5cccc6ccccc56)c5ccccc45)ncnc32)[C@H](O)[C@@H]1O` had an ED50 of 2.4 mg/kg.
Same read-out and setting: the result for `O=C(NC1CC1)[C@H]1O[C@@H](n2cnc3c(NCCc4c[nH]c5ccccc45)ncnc32)[C@H](O)[C@@H]1O` reads 34.9 mg/kg.

A further experiment concerns the target T2, Adenosine receptor A1 (Rattus norvegicus). Put plainly: Percent displacement from adenosine A1 receptor at 10e-5 M in rat brain membrane in vitro.
Settings: not given
Format: cell membranes.
As for `CC(C)(CO)NC(=O)[C@H]1OC(n2cnc3c(NCCc4cn(Cc5ccc(Cl)cc5)c5ccccc45)ncnc32)[C@H](O)[C@@H]1O` (stereo partly specified), the Displacement turned out to be 79%.
`O=C(NC1CC1)[C@H]1OC(n2cnc3c(NCCc4cn(Cc5ccc(Br)cc5F)c5ccccc45)ncnc32)[C@H](O)[C@@H]1O` (stereo partly specified) registered a Displacement of 96%.
Same read-out and setting: the result for `O=C(NC1CC1)[C@H]1O[C@@H](n2cnc3c(NCCc4cn(Cc5cccc([N+](=O)[O-])c5)c5ccccc45)ncnc32)[C@H](O)[C@@H]1O` reads 100%; that for `O=C(NC1CC1)[C@H]1O[C@@H](n2cnc3c(NCCc4cn(Cc5cccc6ccccc56)c5ccccc45)ncnc32)[C@H](O)[C@@H]1O`, 93%; that for `O=C(NC1CC1)[C@H]1O[C@@H](n2cnc3c(NCCc4c[nH]c5ccccc45)ncnc32)[C@H](O)[C@@H]1O`, 100%.

Another experiment deals with Adenosine A2 receptor (Rattus norvegicus, UniProt P29276+P30543). Put plainly: Binding affinity for adenosine A2 receptor in vitro using rat striatal membrane. Type of experiment: cell membranes.
Settings: not given
In outline: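 Rat striatal membranes in 50 mM Tris-HCl, 10 mM MgCl2, pH 7.7, adenosine deaminase treated (1 U/mL, 30 min). Incubated with [3H]NECA (4 nM, 50 μL) plus 0.11 μM cyclopentyladenosine and competitor for 60 min at 25 °C. Nonspecific binding defined with 5 μM NECA. GF/B filtration, scintillation counting, triplicate. IC50 from log-logit regression, Ki via Cheng-Prusoff, one experiment.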
For the compound `O=C(NC1CC1)[C@H]1O[C@@H](n2cnc3c(NCCc4cn(Cc5cccc([N+](=O)[O-])c5)c5ccccc45)ncnc32)[C@H](O)[C@@H]1O`, the Ki stood at 182 nM.
The same measure, in the same setting: as for `O=C(NC1CC1)[C@H]1O[C@@H](n2cnc3c(NCCc4cn(Cc5cccc6ccccc56)c5ccccc45)ncnc32)[C@H](O)[C@@H]1O`, the figure is 1400 nM.
In turn, `O=C(NC1CC1)[C@H]1O[C@@H](n2cnc3c(NCCc4c[nH]c5ccccc45)ncnc32)[C@H](O)[C@@H]1O` displayed a Ki of 560 nM.

The next experiment deals with T3, Adenosine receptor A1. Put plainly: Binding affinity for adenosine A1 receptor in rat brain membrane. Type of experiment: cell membranes.
Settings: not given
In outline:
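Whole rat brain membranes, homogenized in 50 mM Tris-HCl pH 7.4 and spun at 1090g then 48000g, pretreated with adenosine deaminase 1 U/mL for 30 min. Incubated with 2.5 nM [3H]PIA and competitor at 20 °C for 30 min. Nonspecific binding defined with 10 μM PIA. Separated by GF/B filtration and scintillation counted, in triplicate. IC50 from log-logit regression, Ki via Cheng-Prusoff, one experiment.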
`O=C(NC1CC1)[C@H]1O[C@@H](n2cnc3c(NCCc4cn(Cc5cccc6ccccc56)c5ccccc45)ncnc32)[C@H](O)[C@@H]1O` registered a Ki of 370 nM.
Same read-out and setting: as for `O=C(NC1CC1)[C@H]1O[C@@H](n2cnc3c(NCCc4c[nH]c5ccccc45)ncnc32)[C@H](O)[C@@H]1O`, the figure is 7.9 nM.

The next experiment deals with Mus musculus. Put plainly: Effective dose of compound for phenylbenzoquinone-Induced writhing in mice after peroral administration expressed as analgesic activity; Not calculated. Format: functional. The settings on record: po. In outline: as §1
On to `O=C(NC1CC1)[C@H]1O[C@@H](n2cnc3c(NCCc4cn(Cc5cccc([N+](=O)[O-])c5)c5ccccc45)ncnc32)[C@H](O)[C@@H]1O`, for which the ED50 is below 10 mg/kg.
